Compounds with a hit are over-represented: about 3.7% of the library has one in this group of screens.
KCNQ1 inh – blocks the human KCNQ1 potassium channel. P51787. CHO-K1 KCNQ1, FluxOR thallium flux fluorescence; stronger effect = higher value. B-score at 10 µM. hit rate 1.3% among 310,000. AID 2642;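 active = compounds whose thallium flux B-score, printed positive for inhibition, exceeds three library SD while starting fluorescence stays within three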;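 note: channel opened by potassium depolarization with thallium stimulus after 20 min compound exposure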
KCNQ1 act – human KCNQ1 channel potentiation or activation; P51787; CHO-K1 KCNQ1, thallium flux FluxOR fluorescence; stronger effect = higher value; B-score at 10 µM; hit rate 0.35% among 310,000; AID 2648;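 active = fluorescence ratio B-score, a plate-corrected score, at least three library SD, with initial intensity B-score within 5 SD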
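Doses: Single concentration per compound, DMSO matched to controls | Test system: KCNQ1-transfected CHO-K1 cells | Timing: 90 min dye loading and 20 min compound exposure, both at room temperature | Measured by: Kinetic FluxOR thallium fluorescence, 10-s 1-Hz baseline, 110-s post-stimulus read | Medium: Assay buffer with matched DMSO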
KCNK3 inh – human KCNK3 channel inhibition, primary screen. O14649. CHO-KCNK3 thallium flux, FluxOR fluorescence; stronger effect = lower value. B-score at 10 µM. hit rate 0.84% among 340,000;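 active = B-score under library mean minus 4 SD, starting fluorescence ratio at most library mean plus 5 SD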;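 note: more negative B-score means stronger inhibition of thallium flux through KCNK3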
Target sequence (O14649 whole entry, looked up): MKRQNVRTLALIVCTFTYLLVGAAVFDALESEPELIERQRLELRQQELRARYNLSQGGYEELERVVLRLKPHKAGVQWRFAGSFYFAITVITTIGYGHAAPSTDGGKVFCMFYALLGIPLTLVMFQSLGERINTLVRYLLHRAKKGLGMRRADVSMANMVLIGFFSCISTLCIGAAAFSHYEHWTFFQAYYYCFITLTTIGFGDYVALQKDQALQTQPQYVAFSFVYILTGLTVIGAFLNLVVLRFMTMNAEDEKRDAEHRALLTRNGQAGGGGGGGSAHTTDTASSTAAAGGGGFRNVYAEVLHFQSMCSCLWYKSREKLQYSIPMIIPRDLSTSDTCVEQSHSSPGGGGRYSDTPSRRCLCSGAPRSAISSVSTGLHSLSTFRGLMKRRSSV
KCNK9 block – human KCNK9 channel inhibition; Q9NPC2; HEK293 KCNK9, FluxOR thallium flux fluorescence; stronger effect = lower value; B-score at 10 µM; hit rate 1.2% among 310,000;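 active = ratio B-score over 3 SD below the library mean, with starting fluorescence within 5 SD of its mean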;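 note: negative B-score means less thallium flux so channel inhibition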
Kir21 inh – Kir2.1 (mouse) channel inhibition; P35561; HEK293-Kir2.1, FluxOR thallium flux fluorescence; stronger effect = lower value; B-score at 10 µM; hit rate 0.85% among 310,000; AID 1672;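 active = fluorescence ratio B-score at or below minus 3 SD of library scores, with starting-brightness B-score within 2 SD, cut at about -4.2 in these data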;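 note: channel flux triggered by added potassium and thallium sulfate stimulus; B-score of peak minus minimum fluorescence over baseline after thallium stimulus; more negative B-score means stronger Kir2.1 block with less thallium influx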
hERG protect – hERG (human) protection from proarrhythmic block; Q12809; CHO-hERG, FluxOR thallium flux, dofetilide IC70 present; activation (rescue from dofetilide block), less the hit threshold, % at 10 µM; hit rate 0.51% among 310,000; AID 1511;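 active = activation above the mean of controls blocked by dofetilide plus 5 SD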;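 note: thallium influx through hERG after potassium depolarization seen as dye fluorescence rise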
KCNK9 block conf – confirmation of human KCNK9 potassium channel inhibitors | shares compounds with KCNK9 block | HEK293 KCNK9 cells, FluxOR thallium flux fluorescence | inhibition, % at 10 µM | hit rate 43% among 4,900 | AID 492992;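 active = thallium signal inhibited by more than 5 SD of the compound-free buffer control wells, on both duplicate plates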
Kir2-1 spec – mouse Kir2.1 off-target activity of KCNK9 modulators | shares compounds with KCNK9 block | Kir2.1 cells, FluxOR thallium flux fluorescence | inhibition, % at 10 µM | hit rate 4% among 4,900 | AID 492993;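 active = thallium signal drop more than 5 SD beyond the mean of the no-compound control wells, seen in both duplicate plates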;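 note: signal is fluorescence rise after thallium addition divided by baseline fluorescence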
HEK293 Tl ctr – second counter-screen for KCNK9 modulators: effect in non-induced cells; shares compounds with KCNK9 block; non-induced KCNK9-HEK293, FluxOR thallium flux; inhibition, % at 10 µM; hit rate 40% among 4,900;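 active = thallium signal drop beyond 5 SD of the untreated control mean, on both duplicate plates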
Each line names hits and unclear results; the compound was inactive in the other large screens (follow-up assays come after a bar, where shown).

COc1ccccc1/C=C/C=N/N1CCN(Cc2ccc(Cl)cc2)CC1	none | KCNK9 block conf inactive | Kir2-1 spec inactive | HEK293 Tl ctr inactive
CN1CCCN(c2ccc([N+](=O)[O-])cc2)CC1	none
CC1CCc2nc(NC(=O)c3cc(C(C)(C)C)nn3C)sc2C1 (configuration not stated)	none
CC(C)(C)c1ccc(OCC(=O)NNC(=S)NC(=O)c2ccco2)c(Br)c1	KCNQ1 act 56 | KCNK9 block conf inactive | Kir2-1 spec inactive | HEK293 Tl ctr inactive
O=C(OCc1nnc(-c2ccccc2)o1)C12CC3CC(CC(Br)(C3)C1)C2	none | KCNK9 block conf inactive | Kir2-1 spec inactive | HEK293 Tl ctr inactive
Cc1cc(C(C)(C)C)cc(C)c1Cn1c2[n+](c3ccc(C(F)(F)F)cc31)CCCCC2	KCNQ1 inh 6, KCNK9 block -11, Kir21 inh -7.2 | KCNK9 block conf 71% | Kir2-1 spec inactive | HEK293 Tl ctr inactive
COc1ccc(C2C=C(Nc3ccccc3)C(=O)N2c2ccccc2)cc1OC (configuration not stated)	KCNK9 block -10.8 | KCNK9 block conf 62.0% | Kir2-1 spec inactive | HEK293 Tl ctr 33.5%
CC(=O)c1ccccc1NC(=O)C1CCCN(C(=O)c2ccc(Cl)cc2)C1 (configuration not stated)	none (no result: KCNQ1 inh, KCNQ1 act, KCNK9 block, Kir21 inh, hERG protect)
CC(C)C1COC(c2cccn2Cc2ccccc2Cl)=N1 (configuration not stated)	none | KCNK9 block conf inactive | Kir2-1 spec inactive | HEK293 Tl ctr 30%
Cn1c(CC(=O)Nc2ccccc2)c(Sc2ccccc2)c2ccccc21	none | KCNK9 block conf inactive | Kir2-1 spec inactive | HEK293 Tl ctr inactive
O=C(COC(=O)CCC(=O)c1ccc(F)cc1)Nc1cccc(S(=O)(=O)N2CCCC2)c1	none | KCNK9 block conf inactive | Kir2-1 spec inactive | HEK293 Tl ctr inactive
COc1ccc(C(=O)C2CCCN(C(=O)c3cccc(Cl)c3F)C2)cc1OC (configuration not stated)	none | KCNK9 block conf inactive | Kir2-1 spec inactive | HEK293 Tl ctr inactive
COc1ccc(NC(=O)O/N=C2/CCCc3ccc(OC)cc32)cc1	KCNK9 block -11.8 | KCNK9 block conf 66.5% | Kir2-1 spec 33.5% | HEK293 Tl ctr 26.0%
Cc1cccc(C2(c3cccc(C)c3)OC(=O)c3ccccc32)c1	KCNK9 block -18.6 | KCNK9 block conf 78.0% | Kir2-1 spec inactive | HEK293 Tl ctr 43.0%
O=C(Nc1ccc(F)cc1)NC1CCCCCCC1	none
Cc1ccsc1C(=O)N1CCN(c2ccccn2)CC1	KCNK9 block -8.1 | KCNK9 block conf inactive | Kir2-1 spec inactive | HEK293 Tl ctr inactive
CC(C)(C)c1ccc(C(=O)NCCC(=O)N2CCCC2)cc1	none
CCC(C)C(=O)Nc1nc(C)c(-c2csc(Nc3ccccc3OC)n2)s1 (configuration not stated)	KCNK9 block -9.23 | KCNK9 block conf 58.5% | Kir2-1 spec inactive | HEK293 Tl ctr 27.5%
Clc1ccc(CN(Cc2ccccc2)C(c2cccs2)c2nnnn2C2CCCC2)cc1 (configuration not stated)	none
CN(C(=O)c1cc(COc2ccc(F)cc2Cl)on1)C1CCCc2ccccc21 (configuration not stated)	none | KCNK9 block conf inactive | Kir2-1 spec inactive | HEK293 Tl ctr 24%
CCOC(=O)c1cnc2ccc(C(=O)OC)cc2c1Nc1ccc2c(c1)OCCO2	none
COC(=O)C1CN(C(=O)COc2cc(C)c(Cl)c(C)c2)c2ccccc2O1 (configuration not stated)	KCNK9 block -9.9 | KCNK9 block conf inactive | Kir2-1 spec inactive | HEK293 Tl ctr 34%
